According to ChEMBL document CHEMBL1123790, “Stereospecificity of the chloride ion channel: the action of chiral clofibric acid analogues” (J Med Chem, 1987):
One block for each molecule: values may come before it.

Assays:
Rattus norvegicus [1] = organism: Rattus norvegicus; test: Concentration required to block 50% chloride conductance in rat extensor digitorum longus(EDL) muscle fibers; type: functional, organism-based
Outline: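 Male Wistar rats (180–220 g); EDL muscles in bath at 30 ± 1 °C, perfused with Ringer's (normal or Cl⁻-free methyl sulfate) containing compound, pH 7.3–7.4, from 10^-3 g/mL stocks in 1% NaHCO3. Intracellular microelectrode cable analysis; GCl = mean Gm − mean GK. Three or more concentrations (5–230 μM); curves fit to single-site binding by nonlinear least squares, IC50 ± SD.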

Rattus norvegicus [2] = organism: Rattus norvegicus; test: Maximum number of spikes elicited by strong depolarizing pulses in rat extensor digitorum longus muscle fibers was determined at a concentration of 92 uM; type: functional
Outline: (§1)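 EDL fibres from male Wistar rats (180–220 g), in Ringer's at 30 ± 1 °C, pH 7.3–7.4, drug diluted from bicarbonate stock. Two intracellular microelectrodes within 100 μm; fibre held at -80 mV by holding current, then square-wave constant-current depolarizing pulses. Read-outs: resting potential, latency to action potential, threshold current (long pulse), maximal spike number; mean ± SEM, fibres/preparations counted; Student's t test.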

Rattus norvegicus [3] = organism: Rattus norvegicus; test: Latency in rat extensor digitorum longus(EDL) muscle fibers was determined at a concentration of 92 uM; type: functional; outline: as §1
Rattus norvegicus [4] = organism: Rattus norvegicus; test: Minimal current intensity for a long pulse for a single action potential in rat extensor digitorum longus(EDL) muscle fibers was determined at a concentration of 92 uM; type: functional
Outline: (§2)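 Male Wistar rat (180–220 g) EDL muscles in Ringer's bath at 30 ± 1 °C, pH 7.3–7.4. Two intracellular microelectrodes (current electrode within 100 μm of voltage electrode). Square-wave constant-current pulses applied after holding at -80 mV. Latency = maximum delay to action potential onset; threshold = minimal long-pulse current for one spike; spikes = maximum with strong depolarization. Mean ± SEM; Student's t test.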

Rattus norvegicus [5] = organism: Rattus norvegicus; test: Resting membrane potential in rat extensor digitorum longus(EDL) muscle fibers was determined at a concentration of 92 uM; type: functional; outline: as §1
Rattus norvegicus [6] = organism: Rattus norvegicus; test: Number of fibres over number of preparation sampled was determined at a concentration of 92 uM; type: functional
Rattus norvegicus [7] = organism: Rattus norvegicus; test: Number of fibres over number of preparation sampled was determined at a concentration of 230 uM; type: functional
Rattus norvegicus [8] = organism: Rattus norvegicus; test: Resting membrane potential in rat extensor digitorum longus(EDL) muscle fibers was determined at a concentration of 230 uM; type: functional; outline: as §1
Rattus norvegicus [9] = organism: Rattus norvegicus; test: Latency in rat extensor digitorum longus(EDL) muscle fibers was determined at a concentration of 230 uM; type: functional; outline: as §2
Rattus norvegicus [10] = organism: Rattus norvegicus; test: Minimal current intensity for a long pulse for a single action potential in rat extensor digitorum longus(EDL) muscle fibers was determined at a concentration of 230 uM; type: functional; outline: as §2
Rattus norvegicus [11] = organism: Rattus norvegicus; test: Maximum number of spikes elicited by strong depolarizing pulses in rat extensor digitorum longus(EDL) muscle fibers was determined at a concentration of 230 uM; type: functional; outline: as §2
Rattus norvegicus [12] = organism: Rattus norvegicus; test: Number of fibres over number of preparation sampled was determined at a concentration of; type: functional
Rattus norvegicus [13] = organism: Rattus norvegicus; test: Latency in rat extensor digitorum longus(EDL) muscle fibers was determined at a concentration of 20 uM; type: functional; outline: as §2
Rattus norvegicus [14] = organism: Rattus norvegicus; test: Maximum number of spikes elicited by strong depolarizing pulses in rat extensor digitorum longus muscle fibers was determined at a concentration of 20 uM; type: functional; outline: as §2
Rattus norvegicus [15] = organism: Rattus norvegicus; test: Resting membrane potential determined in rat extensor digitorum longus(EDL) muscle fibers at a concentration of 20 uM; type: functional; outline: as §2
Rattus norvegicus [16] = organism: Rattus norvegicus; test: Minimal current intensity for a long pulse for a single action potential in rat extensor digitorum longus muscle fibers was determined at a concentration of 20 uM; type: functional; outline: as §2
Rattus norvegicus [17] = organism: Rattus norvegicus; test: Maximum number of spikes elicited by strong depolarizing pulses in rat extensor digitorum longus(EDL) muscle fibers was determined at a concentration of 20 uM; type: functional; outline: as §1
Rattus norvegicus [18] = organism: Rattus norvegicus; test: Number of fibres over number of preparation sampled was determined at a concentration of 20 uM; type: functional; outline: as §1
Rattus norvegicus [19] = organism: Rattus norvegicus; test: Minimal current intensity for a long pulse for a single action potential in rat extensor digitorum longus(EDL) muscle fibers was determined at a concentration of 20 uM; type: functional; outline: as §1
Rattus norvegicus [20] = test: Concentration to block chloride membrane conductance (G Cl) in rat extensor digitorum longus (EDL) muscle fibers (in vivo and in vitro); type: functional, organism-based
Outline: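 Male Wistar rats 180–220 g; EDL muscles in bath at 30 ± 1 °C, perfused with Ringer's (normal or Cl⁻-free methyl sulfate), pH 7.3–7.4; compounds from 10^-3 g/mL stock in 1% NaHCO3, tested 5–230 μM. Intracellular microelectrode cable analysis; GCl = mean Gm minus mean GK; ≥3 concentrations; single-site binding fit by nonlinear least squares gives IC50 ± SD.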

Rattus norvegicus [21] = organism: Rattus norvegicus; test: Maximum number of spikes elicited by strong depolarizing pulses in rat extensor digitorum longus(EDL) muscle fibers was determined at a concentration of 92 uM; type: functional; outline: as §2
Rattus norvegicus [22] = organism: Rattus norvegicus; test: Resting membrane potential determined in rat extensor digitorum longus(EDL) muscle fibers at a concentration of 92 uM; type: functional; outline: as §2
Rattus norvegicus [23] = organism: Rattus norvegicus; test: Latency was determined in rat extensor digitorum longus(EDL) muscle fibers at a concentration of 92 uM; type: functional; outline: as §2
Rattus norvegicus [24] = organism: Rattus norvegicus; test: Resting membrane potential determined in rat extensor digitorum longus(EDL) muscle fibers at a concentration of 230 uM; type: functional; outline: as §2

IC50 (Rattus norvegicus [1]): 44 µM
Structure (SMILES): CCC(Oc1ccc(Cl)cc1)C(=O)O (racemic)
No. of spikes (Rattus norvegicus [2]): <15.6 | Latency (Rattus norvegicus [3]): <18.3 ms | Threshold current (Rattus norvegicus [4]): 67.3 nA | Resting potential (Rattus norvegicus [5]): < 65 -mV | Fibers/preparations (Rattus norvegicus [6]): 12

Structure (SMILES): CC[C@@H](Oc1ccc(Cl)cc1)C(=O)O
Fibers/preparations (Rattus norvegicus [7]): 13 | Resting potential (Rattus norvegicus [8]): 70 -mV | Latency (Rattus norvegicus [9]): 5.2 ms | Threshold current (Rattus norvegicus [10]): 121 nA | No. of spikes (Rattus norvegicus [11]): 6.5

Structure (SMILES): C[C@H](Oc1ccc(Cl)cc1)C(=O)O
IC50 (Rattus norvegicus [1]): 12 µM | Fibers/preparations (Rattus norvegicus [12]): 15 | Latency (Rattus norvegicus [13]): <45.5 ms | No. of spikes (Rattus norvegicus [14]): <18 | Resting potential (Rattus norvegicus [15]): 70 -mV | Threshold current (Rattus norvegicus [16]): <65 nA

IC50 (Rattus norvegicus [1]): 10.3 µM
Structure (SMILES): CC[C@H](Oc1ccc(Cl)cc1)C(=O)O
No. of spikes (Rattus norvegicus [17]): <15 | Latency (Rattus norvegicus [13]): <30.2 ms | Resting potential (Rattus norvegicus [15]): 68 -mV | Fibers/preparations (Rattus norvegicus [18]): 8 | Threshold current (Rattus norvegicus [19]): 65 nA

IC50 (Rattus norvegicus [20]): 205 µM
Structure (SMILES): CC(C)(Oc1ccc(Cl)cc1)C(=O)O [CLOFIBRIC ACID]

Structure (SMILES): CC(Oc1ccc(Cl)cc1)C(=O)O (racemic)
IC50 (Rattus norvegicus [1]): 81 µM | No. of spikes (Rattus norvegicus [21]): 12.5 | Threshold current (Rattus norvegicus [4]): 79.1 nA | Resting potential (Rattus norvegicus [22]): 74 -mV | Latency (Rattus norvegicus [23]): 24.3 ms | Fibers/preparations (Rattus norvegicus [6]): 18

Structure (SMILES): C[C@@H](Oc1ccc(Cl)cc1)C(=O)O
Fibers/preparations (Rattus norvegicus [7]): 8 | Latency (Rattus norvegicus [9]): 6.2 ms | Threshold current (Rattus norvegicus [10]): 90 nA | Resting potential (Rattus norvegicus [24]): 73 -mV | No. of spikes (Rattus norvegicus [11]): 6.5
